Results taken from PubChem BioAssay AID485271 (The Scripps Research Institute Molecular Screening Center, 2010).

Assay: inhibition of HCV infection in cells, late-stage follow-up, counter-screen for HCV core dimerization inhibitor project, Huh-7.5 cells, quantitative PCR, fluorescence (AID 485271)
Conditions: Huh-7.5 HCV J6/JFH-1 infection, RT-qPCR viral RNA
How it was run: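 System – HCV J6/JFH-1-infected Huh-7.5 cells · Doses – 1:10 dilution series of compound from 100 µM to 0.001 µM · Repeats – triplicates · Reagent – HCV 2a J6/JFH-1 virus given together with compound · Technique – TaqMan RT-qPCR of viral RNA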

## Cc1ccc(Cc2c(C)nc3nc(SCC(=O)NCCCN4CCCCCC4)nn3c2C)cc1
Time point 1
  IC50: 6.6 µM
Time point 2
  IC50: 12 µM
